# According to the M2OR odorant receptor database:
# Target: T1, OR2T10 (Homo sapiens) (UniProt Q8NGZ9)
# T1 sequence (whole entry): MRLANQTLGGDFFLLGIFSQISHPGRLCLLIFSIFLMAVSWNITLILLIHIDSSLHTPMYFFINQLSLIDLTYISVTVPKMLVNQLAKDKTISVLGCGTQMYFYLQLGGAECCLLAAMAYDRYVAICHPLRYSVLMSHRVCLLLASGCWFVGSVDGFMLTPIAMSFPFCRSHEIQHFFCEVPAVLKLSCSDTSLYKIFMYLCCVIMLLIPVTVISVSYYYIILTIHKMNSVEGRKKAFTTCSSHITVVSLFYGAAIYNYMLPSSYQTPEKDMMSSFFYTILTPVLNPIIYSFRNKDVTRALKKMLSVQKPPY
# Conditions: stereoisomer not certain
# How it was run: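 Assay methods differ from source to source, frequently being transient luciferase assays in mammalian cell lines. For each receptor–molecule pair, the label responsive (active) applies when the original authors judged the measured signal statistically different from baseline, and non-responsive (inactive) applies otherwise.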
row,Compound,odorant receptor agonist call
1,C=CCOC(=O)Cc1ccccc1,inactive
2,C=CCc1ccc(OC)cc1,inactive
3,Cc1c([N+](=O)[O-])c(C)c([N+](=O)[O-])c(C(C)(C)C)c1[N+](=O)[O-],inactive
4,O=CC=Cc1ccccc1,active
5,O=Cc1ccccc1,inactive
